Consider 6 compounds from paper PMC10586715 (ACS chemical biology, 2023).

Peptide text beside a SMILES is read from it. * marks the point of attachment. Cbz = O=C(OCc1ccccc1)*

In test [1] the target is T1, sEH (Homo sapiens, UniProt P34913).
T1 sequence (P34913 1-555): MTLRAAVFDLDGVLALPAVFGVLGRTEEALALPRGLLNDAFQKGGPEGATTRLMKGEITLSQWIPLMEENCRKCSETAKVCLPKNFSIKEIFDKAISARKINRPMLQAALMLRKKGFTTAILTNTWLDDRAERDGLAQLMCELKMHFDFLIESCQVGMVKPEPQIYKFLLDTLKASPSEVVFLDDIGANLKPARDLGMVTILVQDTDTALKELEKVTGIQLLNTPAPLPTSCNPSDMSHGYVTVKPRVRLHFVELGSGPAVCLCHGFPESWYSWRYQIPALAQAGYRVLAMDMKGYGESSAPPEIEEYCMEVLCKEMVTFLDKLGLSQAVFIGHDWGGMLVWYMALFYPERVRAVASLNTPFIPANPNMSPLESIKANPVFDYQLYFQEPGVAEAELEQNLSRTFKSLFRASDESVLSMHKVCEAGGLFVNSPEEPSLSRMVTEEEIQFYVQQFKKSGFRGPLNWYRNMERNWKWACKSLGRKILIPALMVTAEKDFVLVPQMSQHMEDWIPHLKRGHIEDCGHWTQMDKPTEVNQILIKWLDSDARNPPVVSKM
As to the kind of experiment: sEH degradation in HepG2 cells by immunoblot. The class given is cell-based. The following applies: for effect of co-treatment on sEH degradation induced by 1a: co-treatment with 1a, immunoblot.

Test [2] deals with T1, sEH. As to the kind of experiment: Immunofluorescence colocalization of sEH with compartment markers. The following applies: co-treatment with 1a. The class given is cell-based. An outline of the steps: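 Fixed in 4% paraformaldehyde for 20 min, permeabilised with 0.02% Triton X-100, blocked 1 h at room temperature in 5% goat serum with 1% BSA. Mouse anti-sEH plus rabbit anti-LAMP2 at 4 °C overnight; Alexa Fluor 647/488 secondaries (1:500) for 1 h; DAPI 10 min. Imaged at 20x by high-content imaging, automated analysis. Colocalisation area normalised to cell count.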

A further test relates to EPHX2. As to the kind of experiment: sEH transcription by qRT-PCR. Type of test: cell-based, human. On the technique in general: Quantitative PCR measures a nucleic acid by following its amplification.
Test [3] addresses T1, sEH. As to the kind of experiment: sEH level in CRBN-knockout HEK293T cells. The class given is cell-based. The method in brief: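 CRBN knockout HEK293T cells were maintained in high-glucose (4.5 g/L) DMEM with 10% fetal bovine serum, 100 units/mL penicillin and streptomycin.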
Test [4] deals with T1, sEH. As to the kind of experiment: Residual sEH hydrolase activity of treated HepG2 cells. Type of test: cell-based. The note with it: HepG2, 1 μM, 24 h.

As to `CC(C)C[C@H](NC(=O)[C@H](Cc1ccccc1)NC(=O)c1cnccn1)B(O)O` [BTZ, bortezomib], the “effect of co-treatment on sEH degradation induced by 1a” value (“effect of co-treatment … by 1a” below) on sEH [1] is recorded as “slightly reversed the sEH degradation induced by 1a but higher concentrations failed to block”. Moreover, on sEH [1] (co-treatment with 1e or 2a), the “effect of co-treatment on sEH degradation induced by 1e and 2a” value was “failed to block the degradation”.

As for `CO/C1=C\C(C)=C\[C@@H](C)[C@@H](O)[C@@H](C)C/C(C)=C/C=C/[C@H](OC)[C@@H]([C@@H](C)[C@@H](O)[C@H](C)[C@@]2(O)C[C@@H](O)[C@H](C)[C@@H](C(C)C)O2)OC1=O` [BafA1, bafilomycin A1], the “effect of co-treatment … by 1a” value on sEH [1] was “blocked the degradation”. Also, the “effect of co-treatment on 1a-promoted sEH colocalization with LAMP2” value at sEH [2] is “reversed this trend”.

Take `CC(C)C[C@@H](C=O)NC(=O)[C@H](CC(C)C)NC(=O)[C@H](CC(C)C)NC(=O)OCc1ccccc1` [MG132] (Cbz-Leu-Leu-Leu-aldehyde): the “effect of co-treatment … by 1a” value on sEH [1] is “failed to block the degradation induced by PROTAC 1a and instead promoted sEH degradation”. Besides, the “effect on transcription of sEH” value in the test with EPHX2 is given as “did not affect”. On sEH [3], the “effect on sEH level in CRBN-knockout cells” value is listed as “neither 1a nor MG132 affect sEH level”.

Regarding `NS(=O)(=O)OC[C@@H]1C[C@@H](n2ccc3c(N[C@H]4CCc5ccccc54)ncnc32)C[C@@H]1O` [MLN4924], the “effect of co-treatment … by 1a” value on sEH [1] was “blocked the sEH degradation”.

Consider `N#Cc1ccc(COC[C@H]2O[C@@H](n3c(NCc4ccc(Cl)c(Cl)c4)nc4c(N)ncnc43)[C@H](O)[C@@H]2O)cc1` [VER155008], for which the “effect of co-treatment … by 1a” value on sEH [1] is reported as “failed to rescue the sEH degradation”.

In the case of “trans-4-[4-(3-trifluoromethoxyphenyl-1-ureido)-cyclohexyloxy]-benzoic acid [Compound 1]”, the “effect of co-treatment … by 1a” value at sEH [1] is “counteract the degradation effect”. For the same compound, the “sEH hydrolase activity after treatment” value on sEH [4] is given as “only slight inhibition”.
